Laboratory results reported in ChEMBL document CHEMBL1143679, “Anti-inflammatory thiazine alkaloids isolated from the New Zealand ascidian Aplidium sp.: inhibitors of the neutrophil respiratory burst in a model of gouty arthritis” (J Nat Prod, 2007).
The source made the active and inactive calls.

How the values were obtained:
Neutrophil = assay: Inhibition of PMA-stimulated superoxide production in human neutrophils; assay type: functional, cell-based
Summary of the method: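 Neutrophils in HBSS, 1 × 10⁶ cells/well, preincubated 30 min with graded compound concentrations (HBSS, 1% v/v DMSO). WST-1 added (final 0.35 mM), then PMA (final 0.295 µM). Dye reduction read in real time at 450 nm for 20 min at 37 °C. Rate compared with buffer-treated cells; AI50 is the concentration giving 50% inhibition.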

HL-60 = assay: Antiproliferative activity against human HL60 cells after 48 hrs by MTT assay; details: HL-60, 48 h
[1] = Inhibition of superoxide production by xanthine/xanthine oxidase method; assay type: functional
Summary of the method: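 Cell-free enzyme assay. Graded compound dilutions were prepared in 0.1 M Tris pH 7.4, 0.2 mM EDTA, 1% v/v DMSO. Final WST-1 0.35 mM, xanthine 2.38 mM and xanthine oxidase 15 mU/mL. Absorbance at 450 nm was read in real time for 20 min at 37 °C. The rate was compared with buffer controls, and the 50% inhibitory concentration was reported.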

Mus musculus [2] = assay: Inhibition of superoxide production in peritoneal neutrophils of C57BL/6 gouty mouse at 25.6 umol/kg, po after 4 hrs relative to monosodium urate; assay type: functional; details: C57BL/6, po
Summary of the method: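 Male C57BL/6 mice, 8–12 weeks, received MSU crystals (3 mg in 500 µL PBS pH 7.4) ip, with oral gavage of compound (25.6 µmol/kg) at the same time. PBS-gavaged controls; colchicine given sc at 5 µmol/kg. After 4 h, peritoneal lavage with heparinized PBS. Cells adjusted to 1 × 10⁶ neutrophils/mL; PMA-triggered WST-1 reduction measured per million neutrophils, relative to MSU-only mice.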

Mus musculus [3] = assay: Inhibition of urate-induced neutrophil recruitment into peritoneal cavity in mouse at 25 umol/kg; assay type: functional
Summary of the method: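 In the ip MSU (3 mg) mouse model with oral gavage dosing, peritoneal lavage was taken at 4 h. Total cells were counted. A cytocentrifuged aliquot was stained with Diff-Quick, and the neutrophil percentage was scored microscopically by standard histological criteria.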

Compound | IC50 (Neutrophil) | IC50 (HL-60) | IC50 [1] | inhibition in vivo at 25.6 µmol/kg (Mus musculus [2]) | Activity (Mus musculus [3]) | inhibition in vivo at 25 µmol/kg (Mus musculus [3])
COC(=O)c1ccc2cccc(O)c2n1 | 277 µM | 96.9 µM | – | – | – | –
COC(=O)c1ccc2c(n1)C(=O)C=CC2=O | 1.75 µM | 4.11 µM | – | – | – | –
O=C(O)c1ccc2c(n1)C(=O)C1=C(C2=O)S(=O)(=O)CCN1 [ACIDIATHIAZONE A] | – | – | 55.9 µM | 23% | inactive | –
Oc1ncnc2[nH]ncc12 [ALLOPURINOL] | – | – | 42.2 µM | – | – | –
COC(=O)c1ccc2c(n1)C(=O)C1=C(C2=O)S(=O)(=O)CCN1 [ASCIDIATHIAZONE A METHYL ESTER] | – | – | 18.2 µM | 84% | – | 60%
O=C(O)c1ccc2c(n1)C(=O)C1=C(NC=CS1(=O)=O)C2=O [ASCIDIATHIAZONE B] | 0.44 µM | 16.7 µM | 17.9 µM | 59% | inactive | –
CN(Cc1cnc2nc(N)nc(N)c2n1)c1ccc(C(=O)N[C@@H](CCC(=O)O)C(=O)O)cc1 [METHOTREXATE] | – | 0.00692 µM | – | – | – | –
